For 74 sequences, Tm and folding enthalpy results are on record in the array DNA melting data of Ke et al. (doi:10.1101/2024.01.08.574731).

Data set [1] is described as follows: melting temperature; fluorescence melt of hairpins on a sequencing array, two-state fit, raised by 9.35 °C to match UV melts. The settings on record: sodium 0.088 M. The essentials: (§1)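 To match UV melts, fitted temperatures were raised by 9.35 °C. These fits were bootstrapped two-state models that gave melting temperature and folding enthalpy, combined by inverse variance over four replicates. The input was normalised Cy3 fluorescence of library hairpins with annealed Cy3 and quencher oligos on a sequenced MiSeq flow cell, imaged in 50 mM Na-HEPES pH 8.0, 25 mM NaCl in 2.5 °C steps up to 60 °C.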

The nature of data set [2]: folding enthalpy; higher = less favourable; fluorescence melt of hairpins on a sequencing array, two-state fit. The settings on record: sodium 0.088 M. Summed up:
as §1

On to CGCGCGGAAACGCTGCG ((((((....))).))), for which the Tm in data set [1] stood at 57.1 °C. The folding enthalpy in data set [2] was -26.9 kcal/mol.
In the same order, the values of CGCGCTCGGAAACGAGCG (((..(((....)))))) are 67.6 °C and -7.49 kcal/mol.
As for “CGCGGAAAAACAACAACCGCG ((.................))”, the Tm in data set [1] worked out at 44.5 °C. In data set [2], the folding enthalpy was -25.1 kcal/mol.
Take CGCGGAAAAACAACCGCG ((..............)): the Tm in data set [1] came to 49.8 °C. In data set [2], the folding enthalpy was -26.4 kcal/mol.
In the same order, the values of CGCGGAAATCTCCGCG ((((((....)))))) are 62.2 °C and -40.2 kcal/mol.
In the same order, the values of CGCGGAAATGTCCGCG ((((((....)))))) are 69.1 °C and -32.5 kcal/mol.
In the same order, the values of CGCGGAACAATCCGCG ((((((....)))))) are 61.5 °C and -37 kcal/mol.
For CGCGGAACAGTCCGCG ((((((....)))))), the Tm in data set [1] came out at 67.2 °C. In addition, in data set [2], the folding enthalpy was -33.1 kcal/mol.
For CGCGGAACATTCCGCG ((((((....)))))) the same measures were 65.3 °C and -35.9 kcal/mol.
With CGCGGAACCGTCCGCG ((((((....)))))), in data set [1], the Tm was found to be 68.4 °C. Besides, the folding enthalpy in data set [2] was -31.9 kcal/mol.
For the sequence CGCGGAACGCTCCGCG ((((((....)))))), the Tm in data set [1] amounted to 57.4 °C. Also, in data set [2], the folding enthalpy was -28.9 kcal/mol.
For CGCGGAAGACTCCGCG ((((((....)))))) the same measures were 62.8 °C and -41.6 kcal/mol.
In the same order, the values of CGCGGAAGAGTCCGCG ((((((....)))))) are 62.6 °C and -36 kcal/mol.
Turning to CGCGGAAGCGTCCGCG ((((((....)))))), the Tm in data set [1] came out at 53.2 °C. In data set [2], the folding enthalpy is -13.4 kcal/mol.
For CGCGGACAGTCCGCG ((((((...)))))) the same measures were 65.6 °C and -32.6 kcal/mol.
CGCGGACCGTCCGCG ((((((...)))))): the Tm in data set [1] was 68.9 °C. Further, the folding enthalpy in data set [2] was -29 kcal/mol.
For CGCGGACGTTTCCGCG ((((((....)))))) the same measures were 69.2 °C and -31.9 kcal/mol.
CGCGGACTAATCCGCG ((((((....)))))): the Tm in data set [1] was determined as 65.9 °C. The folding enthalpy in data set [2] was -38.3 kcal/mol.
In the same order, the values of CGCGGACTCCTCCGCG ((((((....)))))) are 68.9 °C and -37.2 kcal/mol.
In the same order, the values of CGCGGACTGCTCCGCG ((((((....)))))) are 62.4 °C and -39.8 kcal/mol.
For CGCGGAGCGTCCGCG ((((((...)))))) the same measures were 68.1 °C and -7.62 kcal/mol.
CGCGGATAGTCCGCG ((((((...)))))): the Tm in data set [1] came out at 63.6 °C. The folding enthalpy in data set [2] was -40.8 kcal/mol.
For CGCGGATCGCTCCGCG ((((((....)))))) the same measures were 69.2 °C and -28.6 kcal/mol.
In the same order, the values of CGCGGATGGCTCCGCG ((((((....)))))) are 68.9 °C and -30.6 kcal/mol.
In the same order, the values of CGCGTCGGAAACGATGCG (((.(((....))).))) are 62.4 °C and -54.9 kcal/mol.
Consider CGCGTTCGGAAACGAGCG (((..(((....)))))), for which, in data set [1], the Tm was found to be 48.5 °C. In data set [2], the folding enthalpy was -19.6 kcal/mol.
In the same order, the values of CGCTCCCGGAAACGGGCG (((..(((....)))))) are 42.7 °C and -15.3 kcal/mol.
In the same order, the values of CGCTCGGAAACGAGGCG ((((((....))).))) are 53.2 °C and -30.6 kcal/mol.
In the same order, the values of CGCTGGAAACAGCG (((((....))))) are 66.2 °C and -31.2 kcal/mol.
Consider CGCTTCGGAAACGACGCG (((.(((....))).))), for which, in data set [1], the Tm was found to be 51.5 °C. Further, the folding enthalpy in data set [2] was -48.8 kcal/mol.
For CGGAACGGAAACGTCCCG (((.(((....))).))) the same measures were 47.1 °C and -36.3 kcal/mol.
In the same order, the values of CGGAACGGAAACGTGCCG (((.(((....))).))) are 56 °C and -44.3 kcal/mol.
In the same order, the values of CGGACCGGAAACGGCCG (((.(((....)))))) are 56 °C and -28.9 kcal/mol.
In the case of CGGACGGAAACGTAGCCG ((((((....)))..))), the Tm in data set [1] turned out to be 33.4 °C. In data set [2], the folding enthalpy is -23.6 kcal/mol.
For CGGACGGAAACGTCCCG ((((((....))).))) the same measures were 50.7 °C and -10.8 kcal/mol.
For the sequence CGGACGGAAACGTTGCCG ((((((....)))..))), the Tm in data set [1] amounted to 37.8 °C. Moreover, the folding enthalpy in data set [2] was -15.7 kcal/mol.
In the same order, the values of CGGATACGGAAACGTCCG (((..(((....)))))) are 40.4 °C and -18.6 kcal/mol.
On to CGGCCCGGAAACGGCCG (((.(((....)))))), for which the Tm in data set [1] was found to be 63.7 °C. Moreover, the folding enthalpy in data set [2] was -31 kcal/mol.
CGGCCGGAAACGGACCCG ((((((....)))..))): the Tm in data set [1] is 38.8 °C. The folding enthalpy in data set [2] was -12.1 kcal/mol.
In the same order, the values of CGGCCGGAAACGGTTCCG ((((((....)))..))) are 41.1 °C and -21.6 kcal/mol.
For CGGCGACGGAAACGTCCG (((..(((....)))))) the same measures were 38.5 °C and -17.4 kcal/mol.
In the same order, the values of CGGCGCCGGAAACGGCCG (((..(((....)))))) are 54.8 °C and -8.91 kcal/mol.
With CGGCTACGGAAACGTCCG (((..(((....)))))), the Tm in data set [1] was 36.6 °C. Also, the folding enthalpy in data set [2] is -13.3 kcal/mol.
Take CGGCTGCGGAAACGCCCG (((..(((....)))))): the Tm in data set [1] is 44.2 °C. Moreover, the folding enthalpy in data set [2] was -18.5 kcal/mol.
In the same order, the values of CGGGACGGAAACGTCCG (((.(((....)))))) are 57.9 °C and -12.9 kcal/mol.
For CGGGACGGAAACGTTCCG (((.(((....))).))) the same measures were 59.4 °C and -37.8 kcal/mol.
In the same order, the values of CGGGCGGAAACGCCACCG ((((((....)))..))) are 42.4 °C and -9.3 kcal/mol.
As for CGGGCGGAAACGCCCCG ((((((....))).))), in data set [1], the Tm came out at 59.6 °C. In addition, in data set [2], the folding enthalpy was -8.53 kcal/mol.
On to CGGGCGGAAACGCGCCG ((((((....))).))), for which, in data set [1], the Tm is 55.5 °C. Moreover, in data set [2], the folding enthalpy is -16.6 kcal/mol.
With CGGGGCCGGAAACGGCCG (((..(((....)))))), in data set [1], the Tm was found to be 53.8 °C. Moreover, the folding enthalpy in data set [2] is -4.87 kcal/mol.
In the same order, the values of CGGGTCCGGAAACGGCCG (((..(((....)))))) are 47.5 °C and -14.3 kcal/mol.
For CGGGTTCGGAAACGACCG (((..(((....)))))), the Tm in data set [1] was found to be 39.4 °C. In addition, the folding enthalpy in data set [2] was -19.9 kcal/mol.
In the same order, the values of CGGTCACGGAAACGTCCG (((..(((....)))))) are 38.7 °C and -10.3 kcal/mol.
In the same order, the values of CGGTCGGAAACGAAGCCG ((((((....)))..))) are 38.1 °C and -24.1 kcal/mol.
In the same order, the values of CGGTCGGAAACGATGCCG ((((((....)))..))) are 38.6 °C and -22.1 kcal/mol.
Consider CGGTGACGGAAACGTCCG (((..(((....)))))), for which, in data set [1], the Tm is 44.3 °C. Besides, the folding enthalpy in data set [2] was -12 kcal/mol.
For CGGTGCGGAAACGCCCG (((.(((....)))))) the same measures were 58 °C and -30.8 kcal/mol.
For the sequence CGGTGGAAACACCG (((((....))))), the Tm in data set [1] was 68 °C. The folding enthalpy in data set [2] was -26.1 kcal/mol.
In the same order, the values of CGTAAACGGAAACGTACG (((..(((....)))))) are 34.8 °C and -23.5 kcal/mol.
For CGTAACGGAAACGTACG (((.(((....)))))) the same measures were 44.3 °C and -31 kcal/mol.
For CGTACCGGAAACGGGACG (((.(((....))).))) the same measures were 64.8 °C and -36.4 kcal/mol.
CGTACGCGGAAACGCACG (((..(((....)))))): in data set [1], the Tm turned out to be 40.7 °C. The folding enthalpy in data set [2] was -13.5 kcal/mol.
For CGTACGGAAACGTACACG ((((((....)))..))) the same measures were 39.9 °C and -11.5 kcal/mol.
For CGTACGGAAACGTCTACG ((((((....)))..))) the same measures were 30.7 °C and -14.7 kcal/mol.
Regarding CGTACGGAAACGTGACG ((((((....))).))), the Tm in data set [1] worked out at 41.1 °C. In addition, the folding enthalpy in data set [2] was -25.9 kcal/mol.
For CGTACGGAAACGTGGACG ((((((....)))..))) the same measures were 35.2 °C and -15.1 kcal/mol.
For CGTACGGAAACGTTGACG ((((((....)))..))), in data set [1], the Tm was found to be 36.3 °C. In addition, in data set [2], the folding enthalpy is -16.5 kcal/mol.
In the same order, the values of CGTAGACGGAAACGTACG (((..(((....)))))) are 36.9 °C and -16.7 kcal/mol.
As for CGTAGCGGAAACGCAACG (((.(((....))).))), the Tm in data set [1] is 53 °C. Besides, the folding enthalpy in data set [2] is -29.5 kcal/mol.
For CGTAGCGGAAACGCGACG (((.(((....))).))) the same measures were 59.1 °C and -31 kcal/mol.
For CGTAGGAAACTACG (((((....))))) the same measures were 48.2 °C and -21 kcal/mol.
For CGTATACGGAAACGTACG (((..(((....)))))) the same measures were 33 °C and -27.7 kcal/mol.
Take CGTATCCGGAAACGGACG (((..(((....)))))): in data set [1], the Tm was 32.5 °C. Moreover, the folding enthalpy in data set [2] is -13.8 kcal/mol.
CGTATCGGAAACGACACG (((.(((....))).))): in data set [1], the Tm worked out at 42.6 °C. Moreover, the folding enthalpy in data set [2] is -31.2 kcal/mol.
